# Laboratory results reported in ChEMBL document CHEMBL1121417, “[1-beta-Mercapto-beta,beta-cyclopentamethylenepropionic acid),2-(O-methyl)tyrosine ]argine-vasopressin and [1-beta-mercapto-beta,beta-cyclopentamethylenepropionic acid)]argine-vasopressine, two highly potent antagonists of the vasopressor response to arginine-vasopressin” (J Med Chem, 1980).
# Starred links: 1 amine or outer side, 2 acyl side, 3 side chain; linkers in the order of their positions; H or OH if unused. Positions of bridges follow the written chain, without caps; N, C: chain ends. Non-standard residues stand in square brackets, D forms with d. Residues, ends and D or L forms follow the SMILES beside them. X1 = O=C(CC1(S[*:2])CCCCC1)[*:1]; X2 = CC(C)(CC(=O)[*:1])S[*:2]; Mpa = O=C(O)CCS
# Assays:
# Rattus norvegicus [1] = organism: Rattus norvegicus; assay: Tested for […] anti-oxytocic effect in the absence of Mg2+ in rats; format: functional, organism-based; conditions: for Kb: Rattus norvegicus, read-out: pA2 (converted)
# Summary of the method: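 Isolated rat uterus in vitro in a medium without Mg2+. Antagonism is expressed as pA2 by the Schild method, computed per assay group, with mean ± SE and the number of assays.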
# Rattus norvegicus [2] = assay: Tested for intravenous anti-vasopressor pA2 effect in rats; format: functional, organism-based; conditions: for Kb: Rattus norvegicus, read-out: pA2 (converted)
# Summary of the method: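 Vasopressor assay in rats pretreated with phenoxybenzamine under urethane anesthesia, using intravenous injections. The pA2 is derived by the Schild method for each assay group and reported as mean ± SE, with the number of assays given.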
# Rattus norvegicus [3] = assay: Tested for intravenous anti-vasopressor pA2 effect in rats; agonist at concentration of 4 units/mg; conditions: filed as agonist
# Rattus norvegicus [4] = assay: Tested for intravenous antidiuretic activity in rats; format: functional, Urine; set-up: unit: U/mg
# Summary of the method: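 Intravenous antidiuretic assay in rats under ethanol anesthesia. Agonistic activity is expressed in units per milligram.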
# Rattus norvegicus [5] = assay: Tested for intravenous anti-oxytocic effect in the absence of Mg2+ in rats; agonist at concentration of 8 units/kg; format: functional, organism-based; conditions: filed as agonist
# Rattus norvegicus [6] = assay: Tested for intravenous anti-vasopressor pA2 effect in rats; agonist at concentration of 346 units/kg; format: functional, organism-based; conditions: filed as agonist, in the assay text read “346 units/mg” for “346 units/kg”
# Summary of the method: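 Vasopressor assay in rats anesthetized with urethane and pretreated with phenoxybenzamine, with intravenous injections. Antagonism is expressed as pA2, calculated by Schild's method for each assay group and reported as mean ± SE, with the number of assays given.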
# Rattus norvegicus [7] = assay: Tested for intravenous anti-oxytocic effect in the absence of Mg2+ in rats; agonist at concentration of 47 units/kg; format: functional, organism-based; conditions: filed as agonist
# Rattus norvegicus [8] = assay: Tested for intravenous anti-oxytocic effect in in vivo in rats; format: functional, organism-based; conditions: read-out: pA2 (converted)
# Summary of the method: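 Rat uterus in situ; antagonism expressed as pA2 by the Schild method, calculated for each assay group and reported as mean ± SE, with the number of assays given.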
# Rattus norvegicus [9] = assay: Tested for intravenous anti-oxytocic effect in the presence of Mg2+ in rats; format: functional, organism-based; conditions: read-out: pA2 (converted)
Structure (SMILES),Kb (Rattus norvegicus [1]) [nM],Kb (Rattus norvegicus [2]) [nM],Antidiuretic activity (Rattus norvegicus [4]),other results
CC(C)[C@@H]1NC(=O)[C@H](Cc2ccccc2)NC(=O)[C@H](Cc2ccc(O)cc2)NC(=O)CC2(CCCCC2)SSC[C@@H](C(=O)N2CCC[C@H]2C(=O)N[C@H](CCCN=C(N)N)C(=O)NCC(N)=O)NC(=O)[C@H](CC(N)=O)NC1=O (YFVNCP[dR]G-NH2; linker N-5 via X1) [listing 1 of 2 here],240,20.9,–,–
COc1ccc(C[C@@H]2NC(=O)CCSSC[C@H](C(=O)N3CCC[C@H]3C(=O)N[C@@H](CCCN=C(N)N)C(=O)NCC(N)=O)NC(=O)[C@H](CC(N)=O)NC(=O)[C@H](CCC(N)=O)NC(=O)[C@H](Cc3ccccc3)NC2=O)cc1,–,–,–,pA2 (Rattus norvegicus [3]): agonist at concentration of 4 units/kg
CC(C)[C@@H]1NC(=O)[C@H](Cc2ccccc2)NC(=O)[C@H](Cc2ccc(O)cc2)NC(=O)CC2(CCCCC2)SSC[C@@H](C(=O)N2CCC[C@H]2C(=O)N[C@H](CCCN=C(N)N)C(=O)NCC(N)=O)NC(=O)[C@H](CC(N)=O)NC1=O (YFVNCP[dR]G-NH2; linker N-5 via X1) [listing 2 of 2 here],–,–,0.1,–
NC(=O)CC[C@@H]1NC(=O)[C@H](Cc2ccccc2)NC(=O)[C@H](Cc2ccc(O)cc2)NC(=O)CC2(CCCCC2)SSC[C@@H](C(=O)N2CCC[C@H]2C(=O)N[C@@H](CCCN=C(N)N)C(=O)NCC(N)=O)NC(=O)[C@H](CC(N)=O)NC1=O (YFQNCPRG-NH2; linker N-5 via X1) [listing 1 of 2 here],–,–,0.033,–
COc1ccc(C[C@@H]2NC(=O)CC(C)(C)SSC[C@@H](C(=O)N3CCC[C@H]3C(=O)N[C@@H](CCCN=C(N)N)C(=O)NCC(N)=O)NC(=O)[C@H](CC(N)=O)NC(=O)[C@H](CCC(N)=O)NC(=O)[C@H](Cc3ccccc3)NC2=O)cc1 (Y(Me)FQNCPRG-NH2; linker N-5 via X2) [listing 1 of 2 here],–,–,3.5,–
CC(C)[C@@H]1NC(=O)[C@H](Cc2ccccc2)NC(=O)[C@H](Cc2ccc(O)cc2)NC(=O)CCSSC[C@@H](C(=O)N2CCC[C@H]2C(=O)N[C@H](CCCNC(=N)N)C(=O)NCC(N)=O)NC(=O)[C@H](CC(N)=O)NC1=O ([Mpa]YFVNCP[dR]G-NH2; disulfide 1-6),–,93.3,1230,pA2 (Rattus norvegicus [5]): agonist at concentration of 8 units/kg
COc1ccc(C[C@@H]2NC(=O)CCSSC[C@@H](C(=O)N3CCC[C@H]3C(=O)N[C@@H](CCCN=C(N)N)C(=O)NCC(N)=O)NC(=O)[C@H](CC(N)=O)NC(=O)[C@H](CCC(N)=O)NC(=O)[C@H](Cc3ccccc3)NC2=O)cc1 [listing 1 of 2 here],–,–,830,–
N=C(N)NCCC[C@@H](NC(=O)[C@@H]1CCCN1C(=O)[C@@H]1CSSCCC(=O)N[C@@H](Cc2ccc(O)cc2)C(=O)N[C@@H](Cc2ccccc2)C(=O)N[C@@H](CCC(N)=O)C(=O)N[C@@H](CC(N)=O)C(=O)N1)C(=O)NCC(N)=O [DESMOPRESSIN],–,–,1745,pA2 (Rattus norvegicus [6]): Agonist; pA2 (Rattus norvegicus [7]): Agonist
COc1ccc(C[C@@H]2NC(=O)CCSSC[C@@H](C(=O)N3CCC[C@H]3C(=O)N[C@@H](CCCN=C(N)N)C(=O)NCC(N)=O)NC(=O)[C@H](CC(N)=O)NC(=O)[C@H](CCC(N)=O)NC(=O)[C@H](Cc3ccccc3)NC2=O)cc1 [listing 2 of 2 here],38.9,–,–,–
CC(C)[C@@H]1NC(=O)[C@H](Cc2ccccc2)NC(=O)[C@H](Cc2ccc(O)cc2)NC(=O)CC(C)(C)SSC[C@@H](C(=O)N2CCC[C@H]2C(=O)N[C@H](CCCN=C(N)N)C(=O)NCC(N)=O)NC(=O)[C@H](CC(N)=O)NC1=O (YFVNCP[dR]G-NH2; linker N-5 via X2) [listing 1 of 2 here],–,–,123,–
CC1(C)CC(=O)N[C@@H](Cc2ccc(O)cc2)C(=O)N[C@@H](Cc2ccccc2)C(=O)N[C@@H](CCC(N)=O)C(=O)N[C@@H](CC(N)=O)C(=O)N[C@H](C(=O)N2CCC[C@H]2C(=O)N[C@@H](CCCN=C(N)N)C(=O)NCC(N)=O)CSS1 (YFQNCPRG-NH2; linker N-5 via X2) [listing 1 of 2 here],–,–,42,–
CC1(C)CC(=O)N[C@@H](Cc2ccc(O)cc2)C(=O)N[C@@H](Cc2ccccc2)C(=O)N[C@@H](CCC(N)=O)C(=O)N[C@@H](CC(N)=O)C(=O)N[C@H](C(=O)N2CCC[C@H]2C(=O)N[C@@H](CCCN=C(N)N)C(=O)NCC(N)=O)CSS1 (YFQNCPRG-NH2; linker N-5 via X2) [listing 2 of 2 here],117,35.5,–,–
COc1ccc(C[C@@H]2NC(=O)CC3(CCCCC3)SSC[C@@H](C(=O)N3CCC[C@H]3C(=O)N[C@@H](CCCN=C(N)N)C(=O)NCC(N)=O)NC(=O)[C@H](CC(N)=O)NC(=O)[C@H](CCC(N)=O)NC(=O)[C@H](Cc3ccccc3)NC2=O)cc1 (Y(Me)FQNCPRG-NH2; linker N-5 via X1),7.41,2.4,0.31,Kb (Rattus norvegicus [8]): 240 nM; Kb (Rattus norvegicus [9]): 57.5 nM; pA2 (Rattus norvegicus [1]): 8.13; pA2 (Rattus norvegicus [2]): 8.67
CC(C)[C@@H]1NC(=O)[C@H](Cc2ccccc2)NC(=O)[C@H](Cc2ccc(O)cc2)NC(=O)CC(C)(C)SSC[C@@H](C(=O)N2CCC[C@H]2C(=O)N[C@H](CCCN=C(N)N)C(=O)NCC(N)=O)NC(=O)[C@H](CC(N)=O)NC1=O (YFVNCP[dR]G-NH2; linker N-5 via X2) [listing 2 of 2 here],58.9,15.1,–,–
NC(=O)CC[C@@H]1NC(=O)[C@H](Cc2ccccc2)NC(=O)[C@H](Cc2ccc(O)cc2)NC(=O)CC2(CCCCC2)SSC[C@@H](C(=O)N2CCC[C@H]2C(=O)N[C@@H](CCCN=C(N)N)C(=O)NCC(N)=O)NC(=O)[C@H](CC(N)=O)NC1=O (YFQNCPRG-NH2; linker N-5 via X1) [listing 2 of 2 here],–,4.47,–,Kb (Rattus norvegicus [8]): 162 nM; Kb (Rattus norvegicus [9]): 64.6 nM
COc1ccc(C[C@@H]2NC(=O)CC(C)(C)SSC[C@@H](C(=O)N3CCC[C@H]3C(=O)N[C@@H](CCCN=C(N)N)C(=O)NCC(N)=O)NC(=O)[C@H](CC(N)=O)NC(=O)[C@H](CCC(N)=O)NC(=O)[C@H](Cc3ccccc3)NC2=O)cc1 (Y(Me)FQNCPRG-NH2; linker N-5 via X2) [listing 2 of 2 here],24.5,20.4,–,–
